The nature of series [1]: Displacement of [3H]Ro-151788 from rat GABA-A receptor alpha-5-beta-3-gamma-2 subunits expressed in HEK293 cells. The format is cell-based. In a few lines:
(§1)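 Recombinant rat GABA-A subtypes are stably expressed in HEK293 cells grown in MEM/EBSS with 10% FCS at 37 °C. Membranes are made in 10 mM potassium phosphate pH 7.4 and resuspended with 100 mM KCl. Incubation uses 1–2 nM [3H]Ro15-1788 with compound at 10^-9–10^-5 M (≥6 concentrations), 1 h at 4 °C. […] Ki comes from Cheng–Prusoff, n=5, in triplicate.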

Series [2] concerns the target T1, GABA-A receptor; alpha-1/beta-2/gamma-2 (Rattus norvegicus, UniProt P18508+P62813+P63138). Description: (§2) Displacement of [3H]Ro-151788 from rat GABA-A receptor alpha-1-beta-2-gamma-2 subunits expressed in HEK293 cells. In kind it is cell-based. A general note: In a radioligand displacement assay an active substance lowers the binding of a labelled ligand.
Series [3] can be described thus: Displacement of [3H]-Ro-15-1788 from rat GABA-A receptor alpha-2-beta-2-gamma-2 subunits expressed in HEK293 cells. The format is cell-based. In a few lines:
as §1

Series [4] addresses GABA A receptor alpha-3/beta-2/gamma-2 (Rattus norvegicus, UniProt P18508+P20236+P63138). In words: Displacement of [3H]Ro-151788 from rat GABA-A receptor alpha-3-beta-2-gamma-2 subunits expressed in HEK293 cells. The format is cell-based.
The test system of series [5] is Mus musculus. In words: Anxiolytic activity in mice using light-dark box and % time spent in light was reported at 3 mg/kg peroral dose. The following applies: route oral. In kind it is functional. In short, it runs like this: (§3)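 Male CD-1 mice (22–24 g) given drug po in 1% carboxymethylcellulose (10 mL/kg). Each mouse placed in the centre of the lighted area facing away from the dark compartment and allowed to explore for 5 min; time spent in the illuminated side and number of transfers between compartments recorded. Tests run between 10:00 and 15:00.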

Series [6] has as its system Mus musculus. Description: Motor coordination of mouse as number of falls in 30 sec was reported after 100 mg/kg peroral dose using rotarod test. The following applies: route oral. In kind it is functional. In short, it runs like this: (§4)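 Male CD-1 mice dosed po (suspension in 1% carboxymethylcellulose, 10 mL/kg). Rota rod turning at 24 rpm; falls from the rod counted over 30 s, 25 min after drug administration.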
Background: The rotarod test checks motor coordination on a turning rod.

Series [7] deals with Mus musculus. In words: Motor coordination of mouse as number of falls in 30 sec was reported after 3 mg/kg peroral dose using rotarod test. The format is functional. To be noted: route oral. In a few lines: as §4
Series [8] in a line: Anticonvulsant activity electroshock induced convulsions and % lethality obtained at dose of 30 mg/kg. Also noted: dose 30 mg/kg. The format is organism-based. To be noted: mouse, in vivo, read-out: Lethality. In short, it runs like this: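 Male CD-1 mice (22–24 g), groups of 10–16, dosed po in 1% carboxymethylcellulose at 10 mL/kg. Electroshock (40 mA, 0.2 s, 50 Hz) applied to the corneas 30 min after dosing. End point is tonic hind limb extension; % protection and % lethality are recorded against vehicle-treated mice (χ2 analysis).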

The test system of series [9] is Mus musculus. Description: Anxiolytic activity in mice using light-dark box and no. of transfers between compartments were reported at 100 mg/kg peroral dose. In kind it is functional. To be noted: route oral. In a few lines: as §3
Series [10] relates to Mus musculus. In words: Anxiolytic activity in mice using light-dark box and % time spent in light was reported at 100 mg/kg peroral dose. The format is functional. To be noted: route oral. In short, it runs like this:
as §3

Series [11] deals with Mus musculus. Description: Motor coordination of mouse as number of falls in 30 sec was reported after 1 mg/kg peroral dose using rotarod test. The following applies: route oral. In kind it is functional. In a few lines:
(§5)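 Male CD-1 mice are dosed po in 1% CMC (flumazenil ip). Falls from a rota rod turning at 24 rpm are counted over 30 s, 25 min after drug administration, and compared with vehicle-treated mice. Means ± SEM.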

The test system of series [12] is Mus musculus. In words: Motor coordination of mouse as number of falls in 30 sec was reported after 30 mg/kg peroral dose using rotarod test. In kind it is functional. To be noted: route oral. In short, it runs like this: as §4
Series [13] deals with Mus musculus. In words: Motor coordination of mouse as number of falls in 30 sec was reported after 10 mg/kg peroral dose using rotarod test. To be noted: route oral. In kind it is functional. In a few lines: as §5
Series [14] deals with Mus musculus. In words: Anxiolytic activity in mice using light-dark box and % time spent in light was reported at 30 mg/kg peroral dose. The format is functional. To be noted: route oral. In short, it runs like this:
as §3

The subject of series [15] is Mus musculus. In words: Percent anticonvulsant activity against pentylenetetrazole (PTZ)-induced attacks at 3 mg/kg peroral dose. In kind it is functional. The following applies: route oral. In short, it runs like this:
(§6)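 Male CD-1 mice dosed po in 1% carboxymethylcellulose, 30 min before PTZ (90 mg/kg sc, in 0.9% saline). Occurrence of clonic generalized convulsions noted over 30 min; χ² analysis vs control mice.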

Series [16] deals with T1, GABA-A receptor; alpha-1/beta-2/gamma-2. Described as §2. The format is cell-based. In a few lines: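 Membranes from HEK293 cells stably expressing recombinant rat GABA-A subtypes, homogenized in 10 mM potassium phosphate pH 7.4 and resuspended with 100 mM KCl. Incubation with 1–2 nM [3H]Ro15-1788 and test compound (10^-9–10^-5 M, at least six concentrations; DMSO ≤1%) for 1 h at 4 °C to equilibrium.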
This is another data set of the same source.

Series [17] relates to Mus musculus. In words: Anxiolytic activity in mice using light-dark box and % time spent in light was reported at 1 mg/kg peroral dose. In kind it is functional. To be noted: route oral. In short, it runs like this: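 Light-dark box in male CD-1 mice. Ligands are given po in 1% CMC, flumazenil ip. Each mouse is placed in the centre of the lit area facing away from the dark one and explores for 5 min. Time in the illuminated side and number of transfers between compartments are recorded. Means ± SEM.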

The test system of series [18] is Mus musculus. In words: Anxiolytic activity in mice using light-dark box and no. of transfers between compartments were reported at 10 mg/kg peroral dose. The format is functional. The following applies: route oral. In short, it runs like this:
as §3

The test system of series [19] is Mus musculus. Description: Anxiolytic activity in mice using light-dark box and no. of transfers between compartments were reported at 1 mg/kg peroral dose. In kind it is functional. The following applies: route oral. In short, it runs like this:
as §3

Series [20] has as its system Mus musculus. In words: Anxiolytic activity in mice using light-dark box and no. of transfers between compartments were reported at 30 mg/kg peroral dose. The format is functional. To be noted: route oral. In short, it runs like this: as §3
For series [21], the system named is Mus musculus. Description: Anticonvulsant activity electroshock induced convulsions in hind limb of mice at a dose of 30 mg/kg. In kind it is functional, Hindlimb. In a few lines:
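Male CD-1 mice (22–24 g); oral dosing as suspension in 1% carboxymethylcellulose (10 mL/kg), 30 min before corneal electroshock (40 mA, 0.2 s, 50 Hz). Groups of 10–16 mice; end point tonic hind limb extension; lethality also recorded; χ² analysis vs CMC-treated mice.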

Series [22] has as its system Mus musculus. In words: Anxiolytic activity in mice using light-dark box and % time spent in light was reported at 10 mg/kg peroral dose. In kind it is functional. To be noted: route oral. In short, it runs like this: as §3
Series [23] deals with Mus musculus. Description: Percent anticonvulsant activity against pentylenetetrazole (PTZ)-induced attacks at 1 mg/kg peroral dose. The format is functional. The following applies: route oral. In a few lines: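 Male CD-1 mice are dosed po in 1% CMC (flumazenil ip). PTZ (90 mg/kg sc, in 0.9% saline) is injected 30 min later. Clonic generalized convulsions are scored over 30 min, with % protection compared with controls by χ2 analysis.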

In series [24] the test system is Mus musculus. In words: Percent anticonvulsant activity against pentylenetetrazole (PTZ)-induced attacks at 10 mg/kg peroral dose. The format is functional. To be noted: route oral. In short, it runs like this:
as §6

Series [25] relates to Mus musculus. In words: Percent anticonvulsant activity against pentylenetetrazole (PTZ)-induced attacks at 30 mg/kg peroral dose. In kind it is functional. The following applies: route oral. In short, it runs like this: as §6
Series [26] deals with Mus musculus. In words: Percent anticonvulsant activity against pentylenetetrazole (PTZ)-induced attacks at 100 mg/kg peroral dose. The format is functional. To be noted: route oral. In a few lines: as §6
Series [27] concerns the target GABA-A receptor; anion channel. Also on record: species or system Bos taurus.
The subject of series [28] is Mus musculus. In words: Anxiolytic activity in mice using light-dark box and no. of transfers between compartments were reported at 3 mg/kg peroral dose. The following applies: route oral. In kind it is functional. In a few lines: as §3
Series [29] relates to Mus musculus. In words: Anxiolytic activity in mice using light-dark box and % time spent in light was reported at 100 mg/kg intraperitoneal dose. The format is functional.
For series [30], the system named is Mus musculus. Description: Anxiolytic activity in mice using light-dark box and % time spent in light was reported at 30 mg/kg intraperitoneal dose. The format is functional.
Series [31] deals with Mus musculus. Description: Percent anticonvulsant activity against pentylenetetrazole (PTZ)-induced attacks at 100 mg/kg intraperitoneal dose. The format is functional.
In series [32] the test system is Mus musculus. Description: Anxiolytic activity in mice using light-dark box and no. of transfers between compartments were reported at 100 mg/kg intraperitoneal dose. In kind it is functional.
The subject of series [33] is Mus musculus. Description: Percent anticonvulsant activity against pentylenetetrazole (PTZ)-induced attacks at 30 mg/kg intraperitoneal dose. The format is functional.
Series [34] has as its system Mus musculus. Description: Anxiolytic activity in mice using light-dark box and no. of transfers between compartments were reported at 30 mg/kg intraperitoneal dose. In kind it is functional.
The test system of series [35] is Mus musculus. In words: Motor coordination of mouse as number of falls in 30 sec was reported after 30 mg/kg intraperitoneal dose using rotarod test. The format is functional. In a few lines: as §5
The subject of series [36] is Mus musculus. In words: Motor coordination of mouse as number of falls in 30 sec was reported after 100 mg/kg intraperitoneal dose using rotarod test. The format is functional. In a few lines:
as §5

T1 sequence (P18508 whole entry): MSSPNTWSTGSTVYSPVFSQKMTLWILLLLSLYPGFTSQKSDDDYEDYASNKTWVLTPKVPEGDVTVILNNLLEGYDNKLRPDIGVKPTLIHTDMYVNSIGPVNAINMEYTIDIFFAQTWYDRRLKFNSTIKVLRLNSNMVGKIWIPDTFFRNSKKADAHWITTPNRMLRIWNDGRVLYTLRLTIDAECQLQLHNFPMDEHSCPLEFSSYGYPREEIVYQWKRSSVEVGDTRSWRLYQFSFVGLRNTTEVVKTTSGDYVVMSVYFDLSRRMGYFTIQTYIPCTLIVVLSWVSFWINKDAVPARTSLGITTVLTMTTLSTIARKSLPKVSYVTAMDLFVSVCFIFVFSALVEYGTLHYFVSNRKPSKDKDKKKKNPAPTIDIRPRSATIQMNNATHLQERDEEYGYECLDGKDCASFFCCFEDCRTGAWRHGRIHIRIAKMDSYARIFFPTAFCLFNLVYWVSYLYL
T1 sequence (P62813 whole entry): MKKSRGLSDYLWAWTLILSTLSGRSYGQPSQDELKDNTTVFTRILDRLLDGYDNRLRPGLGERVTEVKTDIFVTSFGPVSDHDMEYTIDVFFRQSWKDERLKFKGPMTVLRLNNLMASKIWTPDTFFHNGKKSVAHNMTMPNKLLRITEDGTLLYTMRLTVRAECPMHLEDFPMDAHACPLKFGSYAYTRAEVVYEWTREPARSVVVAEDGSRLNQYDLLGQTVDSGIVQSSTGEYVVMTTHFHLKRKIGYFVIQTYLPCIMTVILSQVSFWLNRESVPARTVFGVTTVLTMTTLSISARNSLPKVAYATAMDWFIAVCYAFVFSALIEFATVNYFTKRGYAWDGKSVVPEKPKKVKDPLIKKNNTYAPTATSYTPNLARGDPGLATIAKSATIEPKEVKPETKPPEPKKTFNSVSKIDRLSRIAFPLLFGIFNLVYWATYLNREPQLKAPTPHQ
T1 sequence (P63138 whole entry): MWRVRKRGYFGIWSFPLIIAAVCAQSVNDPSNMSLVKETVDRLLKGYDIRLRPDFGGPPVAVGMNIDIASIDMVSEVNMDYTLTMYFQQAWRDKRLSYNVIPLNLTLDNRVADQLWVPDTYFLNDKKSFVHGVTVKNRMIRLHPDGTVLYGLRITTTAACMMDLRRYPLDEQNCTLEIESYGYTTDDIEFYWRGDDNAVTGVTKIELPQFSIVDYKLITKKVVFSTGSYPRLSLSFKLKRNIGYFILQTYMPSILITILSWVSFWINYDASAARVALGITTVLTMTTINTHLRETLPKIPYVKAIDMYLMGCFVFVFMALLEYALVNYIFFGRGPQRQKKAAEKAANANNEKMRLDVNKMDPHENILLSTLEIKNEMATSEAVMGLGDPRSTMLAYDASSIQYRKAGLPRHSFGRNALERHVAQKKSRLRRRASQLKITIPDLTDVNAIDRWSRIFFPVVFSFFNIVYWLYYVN
GABA A receptor alpha-3/beta-2/gamma-2, sequence (P18508 whole entry): as the sequence (P18508 whole entry) above
GABA A receptor alpha-3/beta-2/gamma-2, sequence (P20236 whole entry): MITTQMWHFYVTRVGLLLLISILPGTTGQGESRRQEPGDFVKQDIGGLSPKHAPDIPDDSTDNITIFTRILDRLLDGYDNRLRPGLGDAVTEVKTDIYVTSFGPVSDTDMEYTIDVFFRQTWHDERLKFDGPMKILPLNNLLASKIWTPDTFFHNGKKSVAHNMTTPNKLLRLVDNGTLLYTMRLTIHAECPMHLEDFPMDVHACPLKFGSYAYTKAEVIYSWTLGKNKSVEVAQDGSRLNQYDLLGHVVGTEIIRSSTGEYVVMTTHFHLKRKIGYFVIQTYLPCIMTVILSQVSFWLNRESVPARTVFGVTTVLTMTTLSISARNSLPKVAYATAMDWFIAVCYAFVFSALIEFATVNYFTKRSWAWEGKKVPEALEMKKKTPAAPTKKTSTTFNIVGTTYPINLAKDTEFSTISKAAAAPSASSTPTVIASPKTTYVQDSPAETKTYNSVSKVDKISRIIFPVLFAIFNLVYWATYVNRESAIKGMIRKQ
GABA A receptor alpha-3/beta-2/gamma-2, sequence (P63138 whole entry): as the sequence (P63138 whole entry) above

By Ki is commonly meant the dissociation constant of the complex between target and ligand, obtained from inhibition or displacement. Low readings indicate tighter binding, high ones weaker binding. As for `[O-][n+]1nc2c(-c3ccsc3)cnn2c2cc(Cl)ccc21`, the inhibitory constant (Ki) in series [1] worked out at 18 nM; in [2], 4.1 nM; in series [3] it was 12 nM; in series [4], 33 nM.
On to `O=C(OCc1cccs1)c1cnn2c1n[n+]([O-])c1ccc(Cl)cc12`, for which the Ki is 8.6 nM in [1]; 3 nM in series [16]; 26 nM in series [3]; 12 nM in [4]; 6.8 nM in series [27]. The Activity in the series on Mus musculus [5] was found to be 170.8%; in the series with Mus musculus [10], 157.1%; in the series on Mus musculus [14], 144.3%; in the series with Mus musculus [15], 0%; in the series on Mus musculus [17], 12.89%; in the series with Mus musculus [21] it was 0%. Moreover, the Activity amounted to 155.1% in the series on Mus musculus [22]; 20% in the series with Mus musculus [23]; 15.38% with Mus musculus [24]; 40% in the series with Mus musculus [25]; 20% with Mus musculus [26]. The No. of falls in the series with Mus musculus [6] is 0; in the series on Mus musculus [7], 0.1; with Mus musculus [11], 0.1; in the series with Mus musculus [12], 0.1; with Mus musculus [13] it was 0.15. Besides, the mortality in [8] is 40%. For the same compound, the No. of transfers in the series with Mus musculus [9] stood at 14.6; with Mus musculus [18] it was 16.6; in the series with Mus musculus [19] it was 21.1; in the series on Mus musculus [20] it was 20.5; in the series on Mus musculus [28], 15.6.
Take `CCOC(=O)c1ncn2c1CN(C)C(=O)c1cc(F)ccc1-2` [FLUMAZENIL]: the Activity in the series on Mus musculus [29] stood at 119%; in the series with Mus musculus [30] it was 90.36%; with Mus musculus [31], 5.3%; in the series with Mus musculus [33], 11.1%. The No. of transfers in the series with Mus musculus [32] was 15.2; in the series with Mus musculus [34], 11.8. For the same compound, the No. of falls in the series on Mus musculus [35] came out at 0.33; in the series on Mus musculus [36] it was 0.4.
